≈ marks a conversion by molar mass, not a printed value. Calls of active or inactive are those of the source. No cut-off for these calls is given here.
Legend:
[1] = test system: Staphylococcus aureus; experiment: Antibacterial activity against methicillin sensitive Staphylococcus aureus 6538 assessed as inhibition of bacterial growth incubated for 18 to 20 hrs by CLSI protocol based broth microdilution method; type: functional; details: time 18-20 hrs
How it was run: (§1)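 Broth microdilution against staphylococcal clinical isolates. Each strain was prepared as a 0.5 McFarland suspension and diluted in cation-adjusted Mueller Hinton broth to ~5 × 10^5 CFU mL−1. Serial dilutions of test agents in DMSO stock were incubated with the bacteria, and the MIC was recorded.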

[2] = test system: Staphylococcus aureus; experiment: Antibacterial activity against methicillin resistant Staphylococcus aureus 386 assessed as inhibition of bacterial growth incubated for 18 to 20 hrs by CLSI protocol based broth microdilution method; type: functional; details: time 18-20 hrs; how it was run: as §1
[3] = test system: Staphylococcus aureus; experiment: Antibacterial activity against methicillin sensitive Staphylococcus aureus 6538 assessed as inhibition of bacterial growth at 0.5 ug/ml incubated for 18 to 20 hrs by CLSI protocol based broth microdilution method; type: functional, organism-based; details: dose 0.5 µg/ml, time 18-20 hrs
How it was run: (§2)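 Staphylococcal and E. coli strains were diluted from a 0.5 McFarland suspension in cation-adjusted Mueller Hinton broth to ~5 × 10^5 CFU mL−1. They were incubated with serial dilutions of test agent in broth microdilution, and the MIC was recorded.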

[4] = test system: Staphylococcus aureus; experiment: Antibacterial activity against methicillin resistant Staphylococcus aureus 384 assessed as inhibition of bacterial growth at 0.5 ug/ml incubated for 18 to 20 hrs by CLSI protocol based broth microdilution method; type: functional, organism-based; details: dose 0.5 µg/ml, time 18-20 hrs
[5] = test system: Streptococcus pyogenes; experiment: Antibacterial activity against Streptococcus pyogenes MGAS 9882 assessed as inhibition of bacterial growth incubated for 18 to 20 hrs by CLSI protocol based broth microdilution method; type: functional; details: time 18-20 hrs
How it was run: (§3)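 Streptococci were diluted from a 0.5 McFarland suspension in cation-adjusted Mueller Hinton broth with 5% lysed horse blood. They were incubated with serial dilutions of test agent in broth microdilution, and the MIC was recorded.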

[6] = test system: Staphylococcus aureus; experiment: Antibacterial activity against methicillin resistant Staphylococcus aureus 119 assessed as inhibition of bacterial growth at 0.5 ug/ml incubated for 18 to 20 hrs by CLSI protocol based broth microdilution method; type: functional, organism-based; details: dose 0.5 µg/ml, time 18-20 hrs
[7] = test system: Staphylococcus aureus; experiment: Antibacterial activity against methicillin resistant Staphylococcus aureus NRS384 USA300 infected in Balb/c mouse model of skin infection assessed as healing administered topically twice daily for three consecutive days from day 4 to 6 and measured 24 hrs post last dose; type: functional, organism-based; details: route top, time 4.0 day
How it was run: (§4)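 Mice were anesthetized with 2,2,2-tribromoethanol and injected subcutaneously with 100 μL containing 2 × 10^9 CFU MRSA USA300 in 0.5% HPMC in saline. Topical treatment used a petroleum jelly vehicle, with a fusidic acid positive control. Lesions were photographed 24 h after the last dose. A ~1.5 cm2 skin patch (homogenized in 1 mL saline) and the spleen (in 0.5 mL) were serially diluted and plated on MSA at 37 °C overnight for CFU.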

[8] = test system: Staphylococcus aureus; experiment: Antibacterial activity against vancomycin resistant Staphylococcus aureus 12 assessed as inhibition of bacterial growth at 0.5 ug/ml incubated for 18 to 20 hrs by CLSI protocol based broth microdilution method; type: functional, organism-based; details: dose 0.5 µg/ml, time 18-20 hrs
[9] = test system: Staphylococcus aureus; experiment: Antibacterial activity against vancomycin resistant Staphylococcus aureus 10 assessed as inhibition of bacterial growth at 0.5 ug/ml incubated for 18 to 20 hrs by CLSI protocol based broth microdilution method; type: functional, organism-based; details: dose 0.5 µg/ml, time 18-20 hrs
[10] = test system: Enterococcus faecalis; experiment: Antibacterial activity against Enterococcus faecalis 51299 assessed as inhibition of bacterial growth incubated for 18 to 20 hrs by CLSI protocol based broth microdilution method; type: functional; details: time 18-20 hrs
How it was run: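 Enterococci and L. monocytogenes were diluted from a 0.5 McFarland suspension in TSB. They were incubated with serial dilutions of test agent in broth microdilution, and the MIC was recorded.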

[11] = test system: Staphylococcus aureus; experiment: Antibacterial activity against vancomycin resistant Staphylococcus aureus 10 assessed as inhibition of bacterial growth incubated for 18 to 20 hrs by CLSI protocol based broth microdilution method; type: functional; details: time 18-20 hrs; how it was run: as §1
[12] = test system: Staphylococcus aureus; experiment: Antibacterial activity against methicillin sensitive Staphylococcus aureus 107 assessed as inhibition of bacterial growth at 0.5 ug/ml incubated for 18 to 20 hrs by CLSI protocol based broth microdilution method; type: functional, organism-based; details: dose 0.5 µg/ml, time 18-20 hrs; how it was run: as §2
[13] = test system: Staphylococcus aureus; experiment: Antibacterial activity against vancomycin resistant Staphylococcus aureus 12 assessed as inhibition of bacterial growth incubated for 18 to 20 hrs by CLSI protocol based broth microdilution method; type: functional; details: time 18-20 hrs; how it was run: as §1
[14] = test system: Staphylococcus aureus; experiment: Antibacterial activity against methicillin resistant Staphylococcus aureus 384 assessed as inhibition of bacterial growth incubated for 18 to 20 hrs by CLSI protocol based broth microdilution method; type: functional; details: time 18-20 hrs; how it was run: as §1
[15] = test system: Staphylococcus aureus; experiment: Antibacterial activity against methicillin resistant Staphylococcus aureus 123 assessed as inhibition of bacterial growth at 0.5 ug/ml incubated for 18 to 20 hrs by CLSI protocol based broth microdilution method; type: functional, organism-based; details: dose 0.5 µg/ml, time 18-20 hrs
[16] = test system: Staphylococcus aureus; experiment: Antibacterial activity against methicillin resistant Staphylococcus aureus NRS384 USA300 infected in Balb/c mouse model of skin infection assessed as reduction in inflammation administered topically twice daily for three consecutive days from day 4 to 6 and measured 24 hrs post last dose; type: functional, organism-based; details: route top, time 4.0 day; how it was run: as §4
[17] = test system: Streptococcus pyogenes; experiment: Antibacterial activity against Streptococcus pyogenes MGAS 1882 assessed as inhibition of bacterial growth incubated for 18 to 20 hrs by CLSI protocol based broth microdilution method; type: functional; details: time 18-20 hrs; how it was run: as §3
[18] = test system: Staphylococcus aureus; experiment: Antibacterial activity against methicillin sensitive Staphylococcus aureus 107 assessed as inhibition of bacterial growth incubated for 18 to 20 hrs by CLSI protocol based broth microdilution method; type: functional; details: time 18-20 hrs; how it was run: as §1
[19] = test system: Staphylococcus aureus; experiment: Antibacterial activity against methicillin resistant Staphylococcus aureus 385 assessed as inhibition of bacterial growth incubated for 18 to 20 hrs by CLSI protocol based broth microdilution method; type: functional; details: time 18-20 hrs; how it was run: as §1
[20] = test system: Streptococcus pneumoniae; experiment: Antibacterial activity against Streptococcus pneumoniae 700677 assessed as inhibition of bacterial growth incubated for 18 to 20 hrs by CLSI protocol based broth microdilution method; type: functional; details: time 18-20 hrs; how it was run: as §3
[21] = test system: Staphylococcus aureus; experiment: Antibacterial activity against vancomycin resistant Staphylococcus aureus 9 assessed as inhibition of bacterial growth at 0.5 ug/ml incubated for 18 to 20 hrs by CLSI protocol based broth microdilution method; type: functional, organism-based; details: dose 0.5 µg/ml, time 18-20 hrs
[22] = test system: Staphylococcus epidermidis; experiment: Antibacterial activity against Staphylococcus epidermidis 101 assessed as inhibition of bacterial growth incubated for 18 to 20 hrs by CLSI protocol based broth microdilution method; type: functional; details: time 18-20 hrs; how it was run: as §2
[23] = Hemolytic activity in rabbit erythrocytes at 32 to 64 ug/ml incubated for 30 mins by absorbance based assay; type: toxicity, cell-based, Oryctolagus cuniculus; details: erythrocyte, 0.5 h, dose 32-64 µg/ml
How it was run: (§5)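 Rabbit erythrocytes were washed three times in PBS pH 7.4 and adjusted to A540 0.8. They were mixed 1:1 with compound (final 16, 32, 64 μg mL−1) for 30 min at 37 °C. After centrifugation at 13 000 × g for 5 min, supernatant A540 was read as % of 1% Triton X-100 complete hemolysis. PBS served as negative control. Each concentration was run twice.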

[24] = Hemolytic activity in rabbit erythrocytes at 16 ug/ml incubated for 30 mins by absorbance based assay; type: toxicity, cell-based, Oryctolagus cuniculus, Erythrocyte; details: at 16 µg/mL, read-out: Activity; how it was run: as §5
[25] = test system: Staphylococcus aureus; experiment: Antibacterial activity against methicillin resistant Staphylococcus aureus 386 assessed as inhibition of bacterial growth at 0.5 ug/ml incubated for 18 to 20 hrs by CLSI protocol based broth microdilution method; type: functional, organism-based; details: dose 0.5 µg/ml, time 18-20 hrs
[26] = test system: Staphylococcus aureus; experiment: Antibacterial activity against methicillin resistant Staphylococcus aureus 385 assessed as inhibition of bacterial growth at 0.5 ug/ml incubated for 18 to 20 hrs by CLSI protocol based broth microdilution method; type: functional, organism-based; details: dose 0.5 µg/ml, time 18-20 hrs
[27] = test system: Staphylococcus aureus; experiment: Antibacterial activity against methicillin resistant Staphylococcus aureus NRS384 USA300 assessed as inhibition of bacterial growth incubated for 18 to 20 hrs by CLSI protocol based broth microdilution method; type: functional; details: time 18-20 hrs, read-out: MIC; how it was run: as §1

In the case of `C/C(=N\NC(=N)N)c1ccc(NC(=O)Nc2ccc(C#Cc3ccccc3)cc2)cc1`, the MIC [1] is reported as 0.5 µg/mL (≈ 1.22 µM), the MIC [2] is reported as 0.5 µg/mL (≈ 1.22 µM) and the Activity [3] is reported as “Active”. The Activity [4] was “Active”, the MIC [5] was 0.5 µg/mL (≈ 1.22 µM) and the Activity [6] was “Active”. For the same molecule, the Activity [7] was “Active”, the Activity [8] was “Active” and the Activity [9] was “Active”. The MIC [10] was 0.5 µg/mL (≈ 1.22 µM), the MIC [11] was 0.5 µg/mL (≈ 1.22 µM) and the Activity [12] was “Active”. The MIC [13] was 0.5 µg/mL (≈ 1.22 µM), the MIC [14] was 0.5 µg/mL (≈ 1.22 µM) and the Activity [15] was “Active”. For the same molecule, the Activity [16] was “Active”, the MIC [17] was 0.5 µg/mL (≈ 1.22 µM) and the MIC [18] was 0.5 µg/mL (≈ 1.22 µM). For the same molecule, the MIC [19] was 0.5 µg/mL (≈ 1.22 µM), the MIC [20] was 0.5 µg/mL (≈ 1.22 µM) and the Activity [21] was “Active”. The MIC [22] was 0.5 µg/mL (≈ 1.22 µM), the Activity [23] was “Toxic” and the hemolysis at 0.5 h, 16 ug/ml [24] was 2%. The Activity [25] was “Active”, the Activity [26] was “Active” and the MIC [27] was 0.5 µg/mL (≈ 1.22 µM).
